Experimental data from different studies.
Protocols differ between the studies behind these lines.
Cell line: NCI-H460
Effect on: cell growth or viability

COc1ccc(NC(=O)Nc2cccc(-c3cn(Cc4ccc(C)cc4)nn3)c2)cc1  viability (CCK-8; 50 µM; 72 h): 102%
COc1cc([C@@H]2c3cc4c(cc3[C@@H](O[C@@H]3O[C@@H]5CO[C@@H](C)O[C@H]5[C@H](O)[C@H]3O)[C@H]3COC(=O)[C@H]23)OCO4)cc(OC)c1O  IC50 (MTS; 72 h): 0.69 µM
CCCCCCCCCCCCCCCCCCOc1ccccc1CC(=O)OCC[N+](CC)(CC)CC  inhibition (SRB; 10 µM): 65.4%
C[C@H](Nc1ccc2c(c1)OCCn1cc(N3C(=O)OC[C@H]3C(F)F)nc1-2)C(N)=O  EC50 (ATP luminescence; 5 days): 2.9 µM
COc1ccc(NC(=O)NCc2cn(Cc3ccc(Br)cc3)nn2)cc1  viability (CCK-8; 50 µM; 72 h): 77.1%
O=C(CSc1nc2ccccc2s1)N/N=C/c1ccc(OCC(=O)Nc2cccc(Br)c2)cc1  IC50 (MTS; 72 h): 32.1 µM
O=c1cc(OCc2cc(-c3ccc(C(F)(F)F)cc3)no2)c2ccccc2o1  IC50 (MTS; 72 h): > 100 µM
COc1ccc(NC(=O)NCc2cn(Cc3ccc(C)cc3)nn2)cc1  viability (CCK-8; 50 µM; 72 h): 95.5%
CCCCCCCCCCCCCCCCCCOc1cccc(CC(=O)OCC[N+](C)(C)C)c1  inhibition (SRB; 10 µM): 2.4%
FC(F)(F)c1cc(OCc2cc(-c3ccc(Cl)cc3Cl)no2)c2ccccc2n1  IC50 (MTS; 72 h): > 100 µM
CCCCCCCCCCCCCCCCCCOc1ccc(CC(=O)OCC[N+](CC)(CC)CC)cc1  inhibition (SRB; 10 µM): 15.8%
COc1ccc(NC(=O)Nc2ccc(-c3cn(Cc4cccc(Cl)c4)nn3)cc2)cc1  viability (CCK-8; 50 µM; 72 h): 87.4%
CCCCCCCCCCCCCCCCCCOc1cccc(CC(=O)OCC[N+]2(C)CCCCC2)c1  inhibition (SRB; 10 µM): 0.88%
COc1ccc(NC(=O)Nc2cccc(-c3cn(Cc4ccc(Br)cc4)nn3)c2)cc1  viability (CCK-8; 50 µM; 72 h): 106%
N#Cc1ccc(-c2cc(CNc3cccc4cccnc34)on2)cc1  IC50 (MTS; 72 h): > 100 µM
Cc1ccccc1Cn1cc(-c2cccc(NC(=O)Nc3ccc(F)cc3)c2)nn1  viability (CCK-8; 50 µM; 72 h): 72.6%
O=c1cc(OCc2cc(-c3ccc(Cl)cc3Cl)no2)c2ccccc2o1  IC50 (MTS; 72 h): > 100 µM
CCCCCCCCCCCCCCCCCCOc1cccc(CC(=O)OCC[N+]2(C)CCCC2)c1  inhibition (SRB; 10 µM): 4.17%
COc1ccc(NC(=O)NCc2cn(Cc3ccc(Cl)cc3)nn2)cc1  viability (CCK-8; 50 µM; 72 h): 91.8%
O=C(CSc1nc2ccccc2s1)N/N=C/c1ccc(OCC(=O)Nc2cccc([N+](=O)[O-])c2)cc1  IC50 (MTS; 72 h): 15.8 µM
CCCCCCCCCCCCCCCCCCOc1ccccc1CC(=O)OCCC[N+](C)(C)C  inhibition (SRB; 10 µM): 19.9%
FC(F)(F)c1cc(OCc2cc(-c3ccccn3)no2)c2ccccc2n1  IC50 (MTS; 72 h): > 100 µM
O=C(CSc1nc2ccccc2s1)N/N=C/c1ccc(OCC(=O)Nc2cccc(Cl)c2)cc1  IC50 (MTS; 72 h): 29.6 µM
CCCCCCCCCCCCCCCCCCOCC(COP(=O)([O-])OCC[N+](C)(C)C)OC (stereo not drawn)  inhibition (SRB; 10 µM): 53.6%
Clc1ccc(-c2cc(CNc3cccc4cccnc34)on2)c(Cl)c1  IC50 (MTS; 72 h): > 100 µM
CCCCCCCCCCCCCCCCCCOc1cccc(CC(=O)OCCC[N+](C)(C)C)c1  inhibition (SRB; 10 µM): 4.47%
FC(F)(F)c1ccc(-c2cc(COc3cc(C(F)(F)F)nc4ccccc34)on2)cc1  IC50 (MTS; 72 h): > 100 µM
